Reference: ChEMBL document CHEMBL1148746, “Functional characterization of Tet-AMPA [tetrazolyl-2-amino-3-(3-hydroxy-5-methyl- 4-isoxazolyl)propionic acid] analogues at ionotropic glutamate receptors GluR1-GluR4. The molecular basis for the functional selectivity profile of 2-Bn-Tet-AMPA” (J Med Chem, 2007)

What was measured:
[1] = Agonist activity at GluR1 M686V/I687 mutant expressed in HEK293 cells by Fluo-4/Ca2+ assay; format: functional, cell-based; details: Homo sapiens
Outline: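 Rat GluR1i mutants, cDNA sequence-verified, transiently transfected into HEK293 cells and kept 2-3 weeks under 3 mg/mL G-418 selection to make polyclonal cells. Cells were plated 16-24 h ahead, loaded with Fluo-4/AM for 1 h at 37 °C, then held in HBSS with 20 mM HEPES, 10 mM CaCl2, 2.5 mM probenecid and 100 µM CTZ, pH 7.4. Fluorescence (ex 485/em 520 nm) was read up to 60 s after agonist addition.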

[2] = biological target: Glutamate receptor 2 (Rattus norvegicus) (UniProt P19491); assay: Agonist activity at GluR2Q expressed in HEK293 cells by Fluo-4/Ca2+ assay
Chain of Glutamate receptor 2 (Rattus norvegicus) (P19491 whole entry, looked up): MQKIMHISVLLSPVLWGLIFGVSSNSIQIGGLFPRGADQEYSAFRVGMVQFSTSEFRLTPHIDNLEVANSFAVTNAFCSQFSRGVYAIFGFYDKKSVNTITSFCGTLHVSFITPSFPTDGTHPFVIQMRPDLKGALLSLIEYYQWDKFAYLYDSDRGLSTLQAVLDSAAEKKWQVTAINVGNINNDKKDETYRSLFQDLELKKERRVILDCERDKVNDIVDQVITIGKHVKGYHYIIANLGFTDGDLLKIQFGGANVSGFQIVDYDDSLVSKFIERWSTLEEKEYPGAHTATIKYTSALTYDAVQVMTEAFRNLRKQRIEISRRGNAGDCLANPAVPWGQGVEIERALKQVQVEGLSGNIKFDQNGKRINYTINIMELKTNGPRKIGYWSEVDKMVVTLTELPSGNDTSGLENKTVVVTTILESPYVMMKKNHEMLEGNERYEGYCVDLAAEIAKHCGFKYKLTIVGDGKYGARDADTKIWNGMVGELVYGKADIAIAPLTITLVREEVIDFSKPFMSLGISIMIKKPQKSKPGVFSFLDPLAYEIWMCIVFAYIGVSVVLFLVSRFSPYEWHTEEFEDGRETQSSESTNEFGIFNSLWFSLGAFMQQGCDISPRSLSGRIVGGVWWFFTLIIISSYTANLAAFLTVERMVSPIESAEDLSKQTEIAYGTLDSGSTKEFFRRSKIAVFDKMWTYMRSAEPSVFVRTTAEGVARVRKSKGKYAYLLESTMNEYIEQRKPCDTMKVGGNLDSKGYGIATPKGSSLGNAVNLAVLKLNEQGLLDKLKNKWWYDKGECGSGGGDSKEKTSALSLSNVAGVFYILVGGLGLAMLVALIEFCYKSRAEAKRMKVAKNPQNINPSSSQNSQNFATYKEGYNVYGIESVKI

[3] = biological target: Glutamate receptor 3 (Rattus norvegicus) (UniProt P19492); assay: Agonist activity at GluR3 expressed in HEK293 cells by Fluo-4/Ca2+ assay
Chain of Glutamate receptor 3 (Rattus norvegicus) (P19492 whole entry, looked up): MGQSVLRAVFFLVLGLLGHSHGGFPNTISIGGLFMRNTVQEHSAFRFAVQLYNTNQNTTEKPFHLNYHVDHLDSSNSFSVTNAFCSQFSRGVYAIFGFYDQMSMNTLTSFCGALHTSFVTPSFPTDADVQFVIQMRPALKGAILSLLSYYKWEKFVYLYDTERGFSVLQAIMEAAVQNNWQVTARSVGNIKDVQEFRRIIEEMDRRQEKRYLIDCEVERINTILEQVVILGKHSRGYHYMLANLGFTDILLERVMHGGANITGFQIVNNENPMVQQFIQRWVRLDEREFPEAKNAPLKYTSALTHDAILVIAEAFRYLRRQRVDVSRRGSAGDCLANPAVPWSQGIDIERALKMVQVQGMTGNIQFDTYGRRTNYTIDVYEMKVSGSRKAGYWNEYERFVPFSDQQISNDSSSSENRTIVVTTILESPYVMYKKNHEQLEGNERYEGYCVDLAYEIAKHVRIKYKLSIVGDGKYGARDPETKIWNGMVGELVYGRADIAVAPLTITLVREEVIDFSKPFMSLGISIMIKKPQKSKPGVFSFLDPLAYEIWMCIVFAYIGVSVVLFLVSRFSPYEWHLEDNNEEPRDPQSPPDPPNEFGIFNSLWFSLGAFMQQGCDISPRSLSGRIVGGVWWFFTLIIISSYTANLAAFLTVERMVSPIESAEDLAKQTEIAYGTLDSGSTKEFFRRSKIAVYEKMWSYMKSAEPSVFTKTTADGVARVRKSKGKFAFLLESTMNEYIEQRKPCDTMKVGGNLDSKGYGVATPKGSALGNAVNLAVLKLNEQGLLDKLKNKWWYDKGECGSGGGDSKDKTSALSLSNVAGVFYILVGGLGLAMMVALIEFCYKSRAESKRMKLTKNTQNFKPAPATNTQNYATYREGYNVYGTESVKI

[4] = biological target: Glutamate receptor 1 (Rattus norvegicus) (UniProt P19490); assay: Agonist activity at GluR1 expressed in HEK293 cells by Fluo-4/Ca2+ assay
Chain of Glutamate receptor 1 (Rattus norvegicus) (P19490 whole entry, looked up): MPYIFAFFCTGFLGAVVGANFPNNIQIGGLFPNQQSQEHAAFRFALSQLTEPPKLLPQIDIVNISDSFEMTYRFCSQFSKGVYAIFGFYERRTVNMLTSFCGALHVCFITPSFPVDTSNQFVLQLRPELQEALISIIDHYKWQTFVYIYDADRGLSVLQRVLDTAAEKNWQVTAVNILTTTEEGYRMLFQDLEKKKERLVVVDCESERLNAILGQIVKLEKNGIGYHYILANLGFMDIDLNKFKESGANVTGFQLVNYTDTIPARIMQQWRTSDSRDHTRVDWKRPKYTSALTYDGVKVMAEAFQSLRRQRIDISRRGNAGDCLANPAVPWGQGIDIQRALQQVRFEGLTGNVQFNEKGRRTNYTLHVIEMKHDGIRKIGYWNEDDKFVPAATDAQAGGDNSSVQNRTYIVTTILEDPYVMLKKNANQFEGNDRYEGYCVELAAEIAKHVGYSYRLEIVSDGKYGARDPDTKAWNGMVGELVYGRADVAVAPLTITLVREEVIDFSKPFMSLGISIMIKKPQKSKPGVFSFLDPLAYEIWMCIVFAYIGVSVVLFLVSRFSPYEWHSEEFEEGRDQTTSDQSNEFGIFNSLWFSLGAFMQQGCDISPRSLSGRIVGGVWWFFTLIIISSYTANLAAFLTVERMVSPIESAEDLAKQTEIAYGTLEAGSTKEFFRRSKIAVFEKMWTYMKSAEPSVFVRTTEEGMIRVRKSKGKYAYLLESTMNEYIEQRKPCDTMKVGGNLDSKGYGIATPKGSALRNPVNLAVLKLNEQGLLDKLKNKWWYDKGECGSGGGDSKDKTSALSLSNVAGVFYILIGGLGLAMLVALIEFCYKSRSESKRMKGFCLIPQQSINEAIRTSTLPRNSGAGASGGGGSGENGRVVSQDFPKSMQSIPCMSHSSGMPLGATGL

[5] = biological target: Glutamate receptor 4 (Rattus norvegicus) (UniProt P19493); assay: Agonist activity at GluR4 expressed in HEK293 cells by Fluo-4/Ca2+ assay
Chain of Glutamate receptor 4 (Rattus norvegicus) (P19493 whole entry, looked up): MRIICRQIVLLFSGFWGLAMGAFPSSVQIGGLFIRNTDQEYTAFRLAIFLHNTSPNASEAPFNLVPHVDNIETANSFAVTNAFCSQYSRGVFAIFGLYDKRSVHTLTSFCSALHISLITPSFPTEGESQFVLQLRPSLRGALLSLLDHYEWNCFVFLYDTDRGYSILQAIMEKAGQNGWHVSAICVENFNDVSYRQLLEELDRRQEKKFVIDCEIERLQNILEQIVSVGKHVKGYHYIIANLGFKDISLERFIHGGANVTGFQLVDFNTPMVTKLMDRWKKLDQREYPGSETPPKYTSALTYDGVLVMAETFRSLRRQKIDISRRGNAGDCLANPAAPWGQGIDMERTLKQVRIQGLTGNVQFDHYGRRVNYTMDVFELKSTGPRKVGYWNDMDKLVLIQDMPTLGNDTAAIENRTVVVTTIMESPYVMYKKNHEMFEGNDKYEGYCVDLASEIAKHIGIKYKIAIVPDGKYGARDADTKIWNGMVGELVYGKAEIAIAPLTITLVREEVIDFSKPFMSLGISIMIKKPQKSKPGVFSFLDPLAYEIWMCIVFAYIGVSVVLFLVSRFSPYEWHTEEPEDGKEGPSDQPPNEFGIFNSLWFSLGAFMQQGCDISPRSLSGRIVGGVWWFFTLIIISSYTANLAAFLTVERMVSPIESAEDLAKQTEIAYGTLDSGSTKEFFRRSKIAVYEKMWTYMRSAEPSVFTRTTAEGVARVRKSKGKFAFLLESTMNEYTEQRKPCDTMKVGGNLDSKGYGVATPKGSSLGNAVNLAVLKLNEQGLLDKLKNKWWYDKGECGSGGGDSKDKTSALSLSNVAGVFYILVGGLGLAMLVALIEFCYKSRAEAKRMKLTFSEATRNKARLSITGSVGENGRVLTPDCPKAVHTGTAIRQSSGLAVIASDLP

[6] = biological target: Glutamate receptor 3 (Rattus norvegicus) (UniProt P19492); assay: Agonist activity at GluR3 expressed in HEK293 cells relative to S-Glutamate by Fluo-4/Ca2+ assay
[7] = biological target: Glutamate receptor 4 (Rattus norvegicus) (UniProt P19493); assay: Agonist activity at GluR4 expressed in HEK293 cells relative to S-Glutamate by Fluo-4/Ca2+ assay
[8] = biological target: Glutamate receptor 1 (Rattus norvegicus) (UniProt P19490); assay: Agonist activity at GluR1 expressed in HEK293 cells relative to S-Glutamate by Fluo-4/Ca2+ assay
[9] = tested on: Glutamate receptor 1 (Homo sapiens), P42261 [D417S,M704V,I705A]; assay: Agonist activity at GluR1 D399S/M686V/I687A mutant expressed in Xenopus oocyte cells relative to S-Glutamate; format: functional, cell-based
Outline: (§1)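 Rat GluR1i mutant or GluR4i cRNA expressed in Xenopus oocytes, recorded by two-electrode voltage clamp 2-3 days after injection. Low-Ca2+ Ringer's (115 mM NaCl, 0.1 mM CaCl2, pH 7.5) was used, with 30 s pretreatment and continuous application of 100 µM CTZ. Peak currents were normalized to 1000 µM glutamate + 100 µM CTZ and fitted to the Hill equation; n = 3.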

[10] = biological target: Glutamate receptor 4 (Homo sapiens) (UniProt P48058); assay: Agonist activity at GluR4 expressed in Xenopus oocyte cells relative to S-Glutamate; format: functional, cell-based; outline: as §1
Chain of Glutamate receptor 4 (Homo sapiens) (P48058 whole entry): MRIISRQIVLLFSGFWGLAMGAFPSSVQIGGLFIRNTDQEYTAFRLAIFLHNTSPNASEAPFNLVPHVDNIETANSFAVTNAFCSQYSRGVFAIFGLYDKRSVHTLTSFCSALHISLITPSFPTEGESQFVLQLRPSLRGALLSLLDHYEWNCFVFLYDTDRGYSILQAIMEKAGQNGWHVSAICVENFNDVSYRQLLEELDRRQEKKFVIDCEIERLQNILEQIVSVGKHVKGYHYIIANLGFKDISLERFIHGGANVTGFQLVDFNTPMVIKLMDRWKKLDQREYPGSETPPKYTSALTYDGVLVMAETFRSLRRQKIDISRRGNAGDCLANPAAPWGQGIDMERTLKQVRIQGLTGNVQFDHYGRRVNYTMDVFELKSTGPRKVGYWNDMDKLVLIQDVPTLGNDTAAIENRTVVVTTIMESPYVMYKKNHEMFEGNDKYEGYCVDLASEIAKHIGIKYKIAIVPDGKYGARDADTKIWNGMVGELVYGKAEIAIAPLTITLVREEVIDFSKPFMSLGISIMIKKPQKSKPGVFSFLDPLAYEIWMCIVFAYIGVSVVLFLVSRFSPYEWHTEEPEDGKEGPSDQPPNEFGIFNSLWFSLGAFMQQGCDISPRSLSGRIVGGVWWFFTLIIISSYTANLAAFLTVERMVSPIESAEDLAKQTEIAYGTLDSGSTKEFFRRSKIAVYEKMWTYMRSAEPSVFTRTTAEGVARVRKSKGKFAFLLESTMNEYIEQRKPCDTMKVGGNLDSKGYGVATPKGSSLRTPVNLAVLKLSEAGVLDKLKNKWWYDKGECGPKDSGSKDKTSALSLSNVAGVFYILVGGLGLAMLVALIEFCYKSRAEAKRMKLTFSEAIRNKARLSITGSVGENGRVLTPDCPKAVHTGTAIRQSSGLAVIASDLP

| SMILES | EC50 ([1]; read-out: EC50) [µM] | EC50 ([1]; read-out: Log EC50 (converted)) [µM] | EC50 [2] [µM] | EC50 ([3]; read-out: EC50) [µM] | EC50 ([3]; read-out: Log EC50 (converted)) [µM] | EC50 [4] [µM] | EC50 ([5]; read-out: EC50) [µM] | RUmax [6] [%] | RUmax [7] [%] | RUmax [8] [%] | EC50 ([5]; read-out: Log EC50 (converted)) [µM] | RUmax [9] [%] | RUmax [10] [%] |
| --- | --- | --- | --- | --- | --- | --- | --- | --- | --- | --- | --- | --- | --- |
| N[C@@H](CCC(=O)O)C(=O)O [GLUTAMIC ACID] | 76 | 79.4 | – | – | – | – | – | – | – | – | – | – | – |
| CCn1nnc(-c2o[nH]c(=O)c2CC(N)C(=O)O)n1 (racemic) | – | – | 52 | 18 | 15.8 | 42 | 4 | – | – | – | – | – | – |
| CCn1nnc(-c2onc(O)c2CC(N)C(=O)O)n1 (racemic) | – | – | – | – | – | – | – | 95 | 94 | 83 | – | – | – |
| CCCn1nnc(-c2onc(O)c2CC(N)C(=O)O)n1 (racemic) | – | – | 830 | 450 | 398 | 480 | 79 | 85 | 97 | 82 | 63.1 | – | – |
| NC(Cc1c(O)noc1-c1nnn(Cc2ccccc2)n1)C(=O)O (racemic) | 500 | – | – | – | – | – | – | – | – | – | – | 60 | 63 |
| Cn1nnnc1-c1onc(O)c1CC(N)C(=O)O (racemic) | – | – | > 3000 | > 3000 | – | > 3000 | 3000 | 22 | 79 | – | – | – | – |
| CC(C)n1nnc(-c2onc(O)c2CC(N)C(=O)O)n1 (racemic) | – | – | 1000 | 700 | – | 550 | 160 | 73 | 83 | 73 | – | – | – |
